{"source": "ChEMBL document CHEMBL3763088", "about": "“Design, synthesis, and biological evaluation of water-soluble amino acid prodrug conjugates derived from combretastatin, dihydronaphthalene, and benzosuberene-based parent vascular disrupting agents” (Bioorg Med Chem, 2016)", "key": {"[1]": {"experiment": "Cytotoxicity against human SKOV3 cells assessed as growth inhibition after 48 hrs by SRB assay", "assay_type": "functional, SK-OV-3", "details": "Homo sapiens, SK-OV-3, 48 h", "how_it_was_run": "(§1)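 Cells kept at 37 °C, 5% CO2, up to passage 15. Plated at 7500 cells/well in DMEM with 5% FBS and 1% gentamycin, grown 24 h, then given 10-fold serial dilutions for 48 h. Fixed with 10% TCA (final), SRB-stained, read at 540 nm, normalized at 630 nm. GI50 is the concentration halving net protein staining versus controls, taken from optical density data.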"}, "NCI-H460": {"system": "NCI-H460", "experiment": "Cytotoxicity against human NCI-H460 cells assessed as growth inhibition after 48 hrs by SRB assay", "assay_type": "functional", "how_it_was_run": "as §1"}, "[2]": {"experiment": "Cytotoxicity against human DU145 cells assessed as growth inhibition after 48 hrs by SRB assay", "assay_type": "functional, DU-145", "how_it_was_run": "as §1"}, "Leucine aminopeptidase [3]": {"molecular_target": "T1, Leucine aminopeptidase (Sus scrofa, UniProt Q29571)", "T1 sequence (Q29571 whole entry)": "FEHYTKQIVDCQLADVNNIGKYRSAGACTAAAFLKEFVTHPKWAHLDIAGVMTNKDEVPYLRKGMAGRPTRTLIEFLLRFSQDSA", "experiment": "Drug level assessed as porcine leucine aminopeptidase-mediated compound formation treated with (Z)-N,N''-(3-Methoxy-6-(3,4,5-trimethoxystyryl)-1,2-phenylene)bis(2-aminoacetamide) after 25 hrs using 1.5 units of enzyme by HPLC analysis", "assay_type": "ADME", "details": "pig", "how_it_was_run": "(§2)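 Porcine kidney microsomal LAP; units defined with 24 mM L-leucine p-nitroanilide in 50 mM sodium phosphate pH 7.2 at 37 °C. Enzyme preincubated in the same buffer at 37 °C, then substrate added. Aliquots were quenched with acetonitrile on ice, centrifuged and run on C18 HPLC (acetonitrile/water, 0.05% TFA, 1.0 mL/min, 22 °C, diode-array UV). Cleavage % from the parent/prodrug peak-area ratio; amounts from calibration curves.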"}, "Leucine aminopeptidase [4]": {"molecular_target": "T1, Leucine aminopeptidase", "experiment": "Drug level assessed as porcine leucine aminopeptidase-mediated compound formation treated with (Z)-N,N''-(3-Methoxy-6-(3,4,5-trimethoxystyryl)-1,2-phenylene)bis(2-aminoacetamide) after 25 hrs using 0.12 units of enzyme by HPLC analysis", "assay_type": "ADME", "details": "pig", "how_it_was_run": "as §2"}, "Leucine aminopeptidase [5]": {"molecular_target": "T1, Leucine aminopeptidase", "experiment": "Drug level assessed as porcine leucine aminopeptidase-mediated compound formation treated with (Z)-N,N''-(3-Methoxy-6-(3,4,5-trimethoxystyryl)-1,2-phenylene)bis(2-aminoacetamide) after 25 hrs using 3.7 units of enzyme by HPLC analysis", "assay_type": "ADME", "details": "pig", "how_it_was_run": "as §2"}, "Tubulin": {"molecular_target": "Tubulin (Bos taurus, UniProt Q6B856+Q862L2+Q862F3)", "experiment": "Inhibition of bovine brain tubulin polymerization preincubated for 15 mins by spectrophotometric analysis", "how_it_was_run": "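Purified bovine brain tubulin, 1.0 mg/mL (10 μM), in 0.8 M monosodium glutamate pH 6.6 with 4% DMSO and varied compound. Temperature jumped from 0 to 30 °C; turbidity at 350 nm followed for 20 min.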"}}, "data": [{"compound": "COc1ccc(/C=C\\c2cc(OC)c(OC)c(OC)c2)c(N)c1N", "values": [{"measurement": "GI50", "setting": "[1]", "value": 23.5, "unit": "nM"}, {"measurement": "GI50", "setting": "NCI-H460", "value": 35.9, "unit": "nM"}, {"measurement": "GI50", "setting": "[2]", "value": 39.1, "unit": "nM"}, {"measurement": "Drug metabolism", "setting": "Leucine aminopeptidase [3]", "value": "metabolite_detected"}, {"measurement": "Drug metabolism", "setting": "Leucine aminopeptidase [4]", "value": "metabolite_detected"}, {"measurement": "Drug metabolism", "setting": "Leucine aminopeptidase [5]", "value": "metabolite_detected"}, {"measurement": "IC50", "setting": "Tubulin", "value": 1500, "unit": "nM"}]}]}
